Measurements: paper PMC1390681 (Nucleic Acids Research, 2006)

Key:
[1] = system: SL2; assay: Multiplexed binding assay, ternary ligand mixture added to SL2, ESI-FTMS; set-up: species or system HIV-1; conditions: ternary mixture of vancomycin, mitoxantrone and neomycin B; negative control
Method in brief: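 SL2 hairpin (HIV-1 NL4-3 sequence), desalted in 100 mM ammonium acetate pH 7.5, heated 95°C 3 min, ice-cooled. Equimolar mix of up to three ligands added stepwise to 0.35 µM final RNA, giving 0.35–17.5 µM total ligand. Incubated 15 min at room temperature. Analysed by 2-propanol-assisted nanospray ESI-FTMS (7 T, negative ion). Species quantified from signal intensities divided by charge state.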

[2] = system: NC•SL2; assay: NC–RNA inhibition: ligand added to preformed NC•SL2 complex, ESI-FTMS; format: binding, HIV-1; conditions: 0.35–17.5 µM ligand added to preformed complex
[3] = system: NC•SL4; assay: NC–RNA inhibition: ligand added to preformed NC•SL4 complex, ESI-FTMS; format: binding, HIV-1; conditions: 0.35–17.5 µM ligand added to preformed complex
Method in brief: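 NC was expressed in E. coli BL21(DE3)-pLysE and purified non-denaturing, with two Zn2+ confirmed by MS. It was mixed equimolar with refolded hairpin (SL4 stem extended by three base pairs) for 15 min at room temperature, forming a 1:1 complex. Ligand (0.35–17.5 µM) was added to ~3.5 µM complex in 100 mM ammonium acetate pH 7.5, then read by negative-ion ESI-FTMS. IC50 at 0.5 fractional occupancy, from competition-isotherm fit, triplicate.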

[4] = system: NC•SL3; assay: NC–RNA inhibition: ligand added to preformed NC•SL3 complex, ESI-FTMS; format: binding, HIV-1; conditions: for ligand effect on NC•SL3 complex: 0.35–17.5 µM ligand added to preformed complex

| SMILES | binding to SL2 in multiplexed assay [1] | ligand effect on NC•SL2 complex [2] | ligand effect on NC•SL4 complex [3] | ligand effect on NC•SL3 complex [4] | equivalents of ligand bound to NC•SL3 complex (ternary species) ([4]; 5-fold addition of ligand) |
| --- | --- | --- | --- | --- | --- |
| CN[C@H](CC(C)C)C(=O)N[C@H]1C(=O)N[C@@H](CC(N)=O)C(=O)N[C@H]2C(=O)N[C@H]3C(=O)N[C@H](C(=O)N[C@H](C(=O)O)c4cc(O)cc(O)c4-c4cc3ccc4O)[C@H](O)c3ccc(c(Cl)c3)Oc3cc2cc(c3O[C@@H]2O[C@H](CO)[C@@H](O)[C@H](O)[C@H]2O[C@H]2C[C@](C)(N)[C@H](O)[C@H](C)O2)Oc2ccc(cc2Cl)[C@H]1O [vancomycin] | no binding was observed |  |  |  |  |
| Cn1cc(NC(=O)c2cc(NC(=O)c3cc(NC=O)cn3C)cn2C)cc1C(=O)NCCC(=N)N [Distamycin A, distamycin A] |  | No Effect | No Effect |  |  |
| CN(C)[C@@H]1C(O)=C(C(N)=O)C(=O)[C@@]2(O)C(O)=C3C(=O)c4c(O)ccc(Cl)c4[C@@](C)(O)[C@H]3C[C@@H]12 [Chlorotetracycline, chlorotetracycline] |  | No Effect | No Effect | No Effect |  |
| O=C1c2c(O)ccc(O)c2C(=O)c2c(NCCNCCO)ccc(NCCNCCO)c21 [Mitoxantrone, mitoxantrone] |  |  |  | no detectable signs of dissociation | up to three |
